Results taken from ChEMBL document CHEMBL1125409, “Synthesis and biological activity of acyclic analogues of 5,10-dideaza-5,6,7,8-tetrahydrofolic acid” (J Med Chem, 1992).

How the values were obtained:
CCRF-CEM [1] = assay: Cytotoxicity against human lymphoblastic leukemic CCRF-CEM cell line was evaluated as the concentration required for 50% inhibition of the growth of the control value; assay type: functional, cell-based
Outline: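 CCRF-CEM cells in RPMI 1640 with 10% dialyzed FBS, 16 mM HEPES and 8 mM MOPS, seeded at 4.8×10⁴ cells/well. Duplicate wells got graded concentrations diluted from a 4 mg/mL DMSO stock. After 72 h (95% air/5% CO₂), cells were counted on a Coulter counter. IC50 was taken from dose-response curves as 50% growth inhibition versus control.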

[2] = In vivo antitumor activity against C3H mammary tumor type after intraperitoneal administration of 400 mg/kg dose given once daily for 10 days; conditions: ip, 240 h
Mus musculus [3] = assay: In vivo antitumor activity against C3H mammary tumor type was expressed as toxic deaths/total treated mice at 400 mg/kg dose given once daily for 10 days; 2/10; conditions: 240 h
[4] = In vivo antitumor activity against […] tumor type after intraperitoneal administration of 200 mg/kg dose given once daily for 10 days; assay type: functional; conditions: ip, 240 h
Outline: (§1)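 C3H mammary adenocarcinoma fragments (1–2 mm³) were trocar-implanted sc axillary in syngeneic C3H mice. Treatment was ip once daily for 10 days, beginning 24 h post-implant. Tumor width and length were measured one day after the final dose, with V = L(W²)/2. Growth inhibition was calculated against untreated controls, and toxicity/total was noted.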

[5] = In vivo antitumor activity against lymphosarcoma tumor type after intraperitoneal administration of 100 mg/kg dose given twice daily for 8 days; assay type: functional; conditions: ip, 192 h
Outline: (§2)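 6C3HED lymphosarcoma: 1–2 mm³ fragments implanted sc by trocar in the axilla of syngeneic C3H mice. Dosing ip twice daily for 8 days, starting 24 h after implant. One day after the last dose, tumor volume was taken as L(W²)/2 and compared with controls to give % inhibition. Deaths over group size were recorded.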

Mus musculus [6] = assay: In vivo antitumor activity against […] tumor type was expressed as toxic deaths/total treated mice at 100 mg/kg dose given once daily for 10 days; 1/10; assay type: ADME, organism-based; set-up: dose 100 mg/kg; conditions: 240 h
[7] = In vivo antitumor activity against 6C3HED tumor type after intraperitoneal administration of 400 mg/kg; assay type: functional; conditions: ip; outline: as §2
CCRF-CEM [8] = assay: Compound was evaluated for reversal of growth inhibition against human lymphoblastic leukemic CCRF-CEM cells at 0.46 uM concentration and with 300 uM of AICA; assay type: functional
[9] = In vivo antitumor activity against lymphosarcoma tumor type after intraperitoneal administration of 200 mg/kg dose given twice daily for 8 days; assay type: functional; conditions: ip, 192 h; outline: as §2
Mus musculus [10] = assay: In vivo antitumor activity against […] tumor type was expressed as toxic deaths/total treated mice at 200 mg/kg dose given once daily for 10 days; 0/10; assay type: ADME, organism-based; set-up: dose 200 mg/kg; conditions: 240 h
Mus musculus [11] = assay: In vivo antitumor activity against […] tumor type was expressed as toxic deaths/total treated mice at 50 mg/kg dose given once daily for 10 days; 2/10; assay type: ADME, organism-based; set-up: dose 50 mg/kg; conditions: 240 h
[12] = In vivo antitumor activity against lymphosarcoma tumor type after intraperitoneal administration of 50 mg/kg dose given twice daily for 8 days; assay type: functional; conditions: ip, 192 h; outline: as §2
[13] = In vivo antitumor activity against […] tumor type after intraperitoneal administration of 100 mg/kg dose given once daily for 10 days; assay type: functional; conditions: ip, 240 h; outline: as §1
Mus musculus [14] = assay: In vivo antitumor activity against 6C3HED tumor type was expressed as toxic deaths/total treated mice at 400 mg/kg dose; 2/10; assay type: ADME, organism-based; set-up: dose 400 mg/kg
[15] = In vivo antitumor activity against […] tumor type after intraperitoneal administration of 50 mg/kg dose given once daily for 10 days; assay type: functional; conditions: ip, 240 h; outline: as §1
CCRF-CEM [16] = assay: Compound was evaluated for reversal of growth inhibition against human lymphoblastic leukemic CCRF-CEM cells at 0.46 uM concentration and with 5 uM of Thymidine; assay type: functional
Mus musculus [17] = assay: In vivo antitumor activity against lymphosarcoma tumor type was expressed as toxic deaths/total treated mice at 100 mg/kg dose given twice daily for 8 days; 0/9; assay type: ADME, organism-based; set-up: dose 100 mg/kg; conditions: 192 h
CCRF-CEM [18] = assay: Compound was evaluated for reversal of growth inhibition against human lymphoblastic leukemic CCRF-CEM cells at 0.46 uM concentration and with 100 uM of hypoxanthine; assay type: functional
Mus musculus [19] = assay: In vivo antitumor activity against lymphosarcoma tumor type was expressed as toxic deaths/total treated mice at 50 mg/kg dose given twice daily for 8 days; 0/10; assay type: ADME, organism-based; set-up: dose 50 mg/kg; conditions: 192 h

Structure (SMILES): Nc1nc(N)c(CCCCc2ccc(C(=O)N[C@@H](CC(=O)O)C(=O)O)cc2)c(O)n1
- IC50 (CCRF-CEM [1]): > 48000 nM

Structure (SMILES): Nc1nc(O)c(CCCCc2ccc(C(=O)N[C@@H](CCC(=O)O)C(=O)O)cc2)c(O)n1
- IC50 (CCRF-CEM [1]): 39800 nM

Structure (SMILES): Nc1nc(N)c(CCCCc2ccc(C(=O)N[C@@H](CCC(=O)O)C(=O)O)s2)c(O)n1
- IC50 (CCRF-CEM [1]): 59 nM

Structure (SMILES): Nc1nc2c(c(=O)[nH]1)C[C@@H](CCc1ccc(C(=O)N[C@@H](CCC(=O)O)C(=O)O)cc1)CN2 [LOMETREXOL]
- IC50 (CCRF-CEM [1]): 16 nM

Structure (SMILES): Nc1nc(N)c(CCCCCCCCCC(=O)N[C@@H](CCC(=O)O)C(=O)O)c(O)n1
- IC50 (CCRF-CEM [1]): > 47100 nM

Structure (SMILES): Nc1nc(N)c(CCCCc2csc(C(=O)N[C@@H](CCC(=O)O)C(=O)O)c2)c(O)n1
- IC50 (CCRF-CEM [1]): 142 nM

Structure (SMILES): Nc1nc(N)c(CCCCc2ccc(C(=O)N[C@@H](CCC(=O)O)C(=O)O)cc2)c(=O)[nH]1 [DIDEAZAACYCLOTETRAHYDROFOLIC ACID]
- inhibition in vivo at 400 mg/kg [2]: 78%
- Toxicity (Mus musculus [3]): 2
- inhibition in vivo at 200 mg/kg [4]: 36%
- IC50 (CCRF-CEM [1]): 132 nM
- inhibition in vivo at 100 mg/kg [5]: 66%
- Toxicity (Mus musculus [6]): 1
- inhibition in vivo at 400 mg/kg [7]: 100%
- Inhibition (CCRF-CEM [8]): 0%
- inhibition in vivo at 200 mg/kg [9]: 92%
- Toxicity (Mus musculus [10]): 0
- Toxicity (Mus musculus [11]): 2
- inhibition in vivo at 50 mg/kg [12]: 44%
- inhibition in vivo at 100 mg/kg [13]: 37%
- Toxicity (Mus musculus [14]): 2
- inhibition in vivo at 50 mg/kg [15]: 17%
- Inhibition (CCRF-CEM [16]): 80%
- Toxicity (Mus musculus [17]): 0
- Inhibition (CCRF-CEM [18]): 0%
- Toxicity (Mus musculus [19]): 0

Structure (SMILES): Nc1nc(N)c(CCCCc2ccc(C(=O)N[C@@H](CCC(=O)O)C(=O)O)cc2)c(N)n1
- IC50 (CCRF-CEM [1]): 42 nM

Structure (SMILES): Nc1nc(N)c(CCCNc2ccc(C(=O)N[C@@H](CCC(=O)O)C(=O)O)cc2)c(O)n1
- IC50 (CCRF-CEM [1]): 198 nM
- Inhibition (CCRF-CEM [8]): 55%
- Inhibition (CCRF-CEM [16]): 77%
- Inhibition (CCRF-CEM [18]): 0%

Structure (SMILES): Cc1nc(N)[nH]c(=O)c1CCCCc1ccc(C(=O)N[C@@H](CCC(=O)O)C(=O)O)cc1
- IC50 (CCRF-CEM [1]): 2330 nM

Structure (SMILES): Nc1nc(N)c(CCCCc2ccc(C(=O)N[C@@H](Cc3ccccc3)C(=O)O)cc2)c(O)n1
- IC50 (CCRF-CEM [1]): > 44500 nM
